Results: the M2OR odorant receptor database

Experiments:
Details in all cases: stereoisomer not certain
OR1A1 (Homo sapiens) = target: T1, OR1A1 (Homo sapiens) (UniProt Q9P1Q5)
T1 sequence (whole entry): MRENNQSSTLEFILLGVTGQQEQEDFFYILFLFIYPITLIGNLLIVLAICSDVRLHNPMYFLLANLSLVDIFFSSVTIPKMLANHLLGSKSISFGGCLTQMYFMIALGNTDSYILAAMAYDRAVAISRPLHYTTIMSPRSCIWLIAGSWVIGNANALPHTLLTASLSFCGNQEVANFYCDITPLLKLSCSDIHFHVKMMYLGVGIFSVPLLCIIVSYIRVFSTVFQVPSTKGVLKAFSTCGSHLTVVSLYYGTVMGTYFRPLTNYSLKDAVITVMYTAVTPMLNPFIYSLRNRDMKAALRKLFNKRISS
Summary of the method: (§1)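 Each entry records the cell line, G-protein, co-transfected protein and tags used. Methods varied with the source, often transient luciferase assays in mammalian cell lines. A receptor–molecule pair is called responsive (active) if the original authors judged its signal statistically different from baseline and non-responsive (inactive) otherwise.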

OR13A1 (Homo sapiens) = OR13A1 (Homo sapiens) (UniProt Q8NGR1)
Summary of the method: as §1

OR13C2 (Homo sapiens) = OR13C2 (Homo sapiens) (UniProt Q8NGS9)
Summary of the method: as §1

OR13C3 (Homo sapiens) = OR13C3 (Homo sapiens) (UniProt Q8NGS6)
Summary of the method: as §1

OR13C4 (Homo sapiens) = OR13C4 (Homo sapiens) (UniProt Q8NGS5)
Summary of the method: as §1

OR13C5 (Homo sapiens) = OR13C5 (Homo sapiens) (UniProt Q8NGS8)
Summary of the method: as §1

OR13C8 (Homo sapiens) = OR13C8 (Homo sapiens) (UniProt Q8NGS7)
Summary of the method: as §1

OR13C9 (Homo sapiens) = OR13C9 (Homo sapiens) (UniProt Q8NGT0)
Summary of the method: as §1

OR13D1 (Homo sapiens) = OR13D1 (Homo sapiens) (UniProt Q8NGV5)
Summary of the method: as §1

OR13F1 (Homo sapiens) = OR13F1 (Homo sapiens) (UniProt Q8NGS4)
Summary of the method: as §1

OR13G1 (Homo sapiens) = OR13G1 (Homo sapiens) (UniProt Q8NGZ3)
Summary of the method: as §1

OR13H1 (Homo sapiens) = OR13H1 (Homo sapiens) (UniProt Q8NG92)
Summary of the method: as §1

OR13J1 (Homo sapiens) = OR13J1 (Homo sapiens) (UniProt Q8NGT2)
Summary of the method: as §1

OR14A16 (Homo sapiens) = OR14A16 (Homo sapiens) (UniProt Q8NHC5)
Summary of the method: as §1

OR14A2 (Homo sapiens) = OR14A2 (Homo sapiens) (UniProt Q96R54)
Summary of the method: as §1

OR14C36 (Homo sapiens) = OR14C36 (Homo sapiens) (UniProt Q8NHC7)
Summary of the method: as §1

OR14I1 (Homo sapiens) = OR14I1 (Homo sapiens) (UniProt A6ND48)
Summary of the method: as §1

OR14J1 (Homo sapiens) = OR14J1 (Homo sapiens) (UniProt Q9UGF5)
Summary of the method: as §1

OR14K1 (Homo sapiens) = OR14K1 (Homo sapiens) (UniProt Q8NGZ2)
Summary of the method: as §1

OR13C7 (Homo sapiens) = OR13C7 (Homo sapiens) (UniProt P0DN81)
Summary of the method: as §1

Sequence of OR14K1 (Homo sapiens) (Q8NGZ2 whole entry): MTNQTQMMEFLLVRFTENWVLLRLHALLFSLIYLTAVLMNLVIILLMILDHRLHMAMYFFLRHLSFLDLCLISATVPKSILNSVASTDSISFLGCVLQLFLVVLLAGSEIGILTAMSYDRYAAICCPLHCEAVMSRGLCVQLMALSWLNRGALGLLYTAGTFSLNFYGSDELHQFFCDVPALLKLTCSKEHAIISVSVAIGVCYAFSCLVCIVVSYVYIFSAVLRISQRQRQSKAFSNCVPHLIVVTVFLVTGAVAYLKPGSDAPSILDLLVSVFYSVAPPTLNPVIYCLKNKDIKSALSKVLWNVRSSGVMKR
Sequence of OR13J1 (Homo sapiens) (Q8NGT2 whole entry): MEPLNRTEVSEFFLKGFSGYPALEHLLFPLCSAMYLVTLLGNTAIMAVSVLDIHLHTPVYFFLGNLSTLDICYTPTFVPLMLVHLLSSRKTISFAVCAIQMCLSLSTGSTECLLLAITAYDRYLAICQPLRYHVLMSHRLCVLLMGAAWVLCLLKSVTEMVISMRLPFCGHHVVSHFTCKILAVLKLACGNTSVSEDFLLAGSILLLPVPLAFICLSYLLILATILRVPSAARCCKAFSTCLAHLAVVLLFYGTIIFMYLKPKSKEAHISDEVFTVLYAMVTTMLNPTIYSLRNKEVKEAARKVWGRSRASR
Sequence of OR13C9 (Homo sapiens) (Q8NGT0 whole entry): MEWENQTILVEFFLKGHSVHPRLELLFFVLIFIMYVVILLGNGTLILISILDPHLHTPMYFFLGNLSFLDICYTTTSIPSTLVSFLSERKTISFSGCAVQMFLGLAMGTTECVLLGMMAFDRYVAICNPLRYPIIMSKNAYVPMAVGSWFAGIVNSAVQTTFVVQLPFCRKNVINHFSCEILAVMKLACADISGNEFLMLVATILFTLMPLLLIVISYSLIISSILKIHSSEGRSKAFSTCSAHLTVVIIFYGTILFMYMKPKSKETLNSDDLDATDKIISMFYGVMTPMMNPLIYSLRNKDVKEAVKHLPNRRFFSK
Sequence of OR14A2 (Homo sapiens) (Q96R54 whole entry): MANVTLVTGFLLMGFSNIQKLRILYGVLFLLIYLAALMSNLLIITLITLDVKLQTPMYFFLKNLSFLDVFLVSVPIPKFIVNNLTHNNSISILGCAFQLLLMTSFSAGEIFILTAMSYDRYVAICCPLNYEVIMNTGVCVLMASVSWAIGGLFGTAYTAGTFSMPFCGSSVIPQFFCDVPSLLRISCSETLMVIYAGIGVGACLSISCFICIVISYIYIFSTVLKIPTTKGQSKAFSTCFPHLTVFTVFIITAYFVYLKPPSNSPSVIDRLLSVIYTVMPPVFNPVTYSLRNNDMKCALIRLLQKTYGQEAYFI
Sequence of OR14J1 (Homo sapiens) (Q9UGF5 whole entry): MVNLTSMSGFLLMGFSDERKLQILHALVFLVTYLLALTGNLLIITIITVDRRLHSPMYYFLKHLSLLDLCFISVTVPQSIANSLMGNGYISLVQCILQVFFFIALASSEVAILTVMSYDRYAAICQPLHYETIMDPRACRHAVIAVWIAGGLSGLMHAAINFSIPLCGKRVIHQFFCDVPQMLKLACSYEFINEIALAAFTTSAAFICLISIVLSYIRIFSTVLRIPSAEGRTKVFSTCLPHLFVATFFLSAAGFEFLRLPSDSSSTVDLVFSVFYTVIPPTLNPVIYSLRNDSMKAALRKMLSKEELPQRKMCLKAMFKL
Sequence of OR13C4 (Homo sapiens) (Q8NGS5 whole entry): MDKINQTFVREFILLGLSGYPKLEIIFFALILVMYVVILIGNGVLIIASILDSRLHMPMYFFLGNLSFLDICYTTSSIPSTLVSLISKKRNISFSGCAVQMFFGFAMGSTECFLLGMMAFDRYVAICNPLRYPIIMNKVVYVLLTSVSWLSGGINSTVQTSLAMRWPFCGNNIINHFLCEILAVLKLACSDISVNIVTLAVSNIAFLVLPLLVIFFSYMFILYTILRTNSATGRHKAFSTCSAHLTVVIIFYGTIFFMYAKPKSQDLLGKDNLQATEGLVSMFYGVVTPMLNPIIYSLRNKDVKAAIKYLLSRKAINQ
Sequence of OR13D1 (Homo sapiens) (Q8NGV5 whole entry): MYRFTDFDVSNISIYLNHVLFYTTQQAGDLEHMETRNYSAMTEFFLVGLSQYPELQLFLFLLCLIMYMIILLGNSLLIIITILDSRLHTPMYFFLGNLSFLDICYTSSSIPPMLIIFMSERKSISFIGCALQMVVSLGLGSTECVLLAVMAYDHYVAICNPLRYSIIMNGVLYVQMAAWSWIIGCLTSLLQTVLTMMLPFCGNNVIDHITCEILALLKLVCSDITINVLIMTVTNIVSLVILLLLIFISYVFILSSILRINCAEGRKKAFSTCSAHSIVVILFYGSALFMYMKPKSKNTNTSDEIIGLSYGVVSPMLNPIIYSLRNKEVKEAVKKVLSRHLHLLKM
Sequence of OR13C8 (Homo sapiens) (Q8NGS7 whole entry): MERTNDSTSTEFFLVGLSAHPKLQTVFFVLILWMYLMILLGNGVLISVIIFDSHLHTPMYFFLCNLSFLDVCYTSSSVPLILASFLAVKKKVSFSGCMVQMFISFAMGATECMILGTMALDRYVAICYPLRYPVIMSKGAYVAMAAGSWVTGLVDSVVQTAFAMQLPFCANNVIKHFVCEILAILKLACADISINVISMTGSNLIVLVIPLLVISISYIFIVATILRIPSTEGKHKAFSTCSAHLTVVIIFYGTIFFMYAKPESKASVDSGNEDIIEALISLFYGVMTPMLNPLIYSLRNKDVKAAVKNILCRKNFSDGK
Sequence of OR13C2 (Homo sapiens) (Q8NGS9 whole entry): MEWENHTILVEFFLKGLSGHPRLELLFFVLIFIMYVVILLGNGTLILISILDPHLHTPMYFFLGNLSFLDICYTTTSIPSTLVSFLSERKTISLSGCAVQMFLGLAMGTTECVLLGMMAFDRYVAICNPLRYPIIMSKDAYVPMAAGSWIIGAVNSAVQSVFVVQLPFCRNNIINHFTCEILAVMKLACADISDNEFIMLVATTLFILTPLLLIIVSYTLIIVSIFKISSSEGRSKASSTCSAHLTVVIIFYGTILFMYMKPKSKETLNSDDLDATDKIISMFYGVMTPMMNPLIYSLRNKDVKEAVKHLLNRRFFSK
Sequence of OR14A16 (Homo sapiens) (Q8NHC5 whole entry): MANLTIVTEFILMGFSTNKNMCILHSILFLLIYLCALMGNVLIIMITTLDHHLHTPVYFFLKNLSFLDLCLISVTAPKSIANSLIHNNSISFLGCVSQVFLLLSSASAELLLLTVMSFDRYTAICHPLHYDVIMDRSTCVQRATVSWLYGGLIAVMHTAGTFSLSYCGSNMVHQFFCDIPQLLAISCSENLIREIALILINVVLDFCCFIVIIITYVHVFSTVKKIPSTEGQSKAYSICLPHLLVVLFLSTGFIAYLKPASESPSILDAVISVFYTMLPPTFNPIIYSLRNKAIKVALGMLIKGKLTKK
Sequence of OR14C36 (Homo sapiens) (Q8NHC7 whole entry): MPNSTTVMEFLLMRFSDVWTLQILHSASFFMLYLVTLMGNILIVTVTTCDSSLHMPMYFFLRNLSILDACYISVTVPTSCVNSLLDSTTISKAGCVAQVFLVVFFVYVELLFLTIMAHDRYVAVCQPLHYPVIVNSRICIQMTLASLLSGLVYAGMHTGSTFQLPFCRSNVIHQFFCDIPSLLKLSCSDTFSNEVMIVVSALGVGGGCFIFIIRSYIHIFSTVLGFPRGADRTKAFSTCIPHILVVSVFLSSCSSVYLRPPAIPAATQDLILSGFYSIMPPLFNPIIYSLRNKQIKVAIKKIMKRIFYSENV
Sequence of OR14I1 (Homo sapiens) (A6ND48 whole entry): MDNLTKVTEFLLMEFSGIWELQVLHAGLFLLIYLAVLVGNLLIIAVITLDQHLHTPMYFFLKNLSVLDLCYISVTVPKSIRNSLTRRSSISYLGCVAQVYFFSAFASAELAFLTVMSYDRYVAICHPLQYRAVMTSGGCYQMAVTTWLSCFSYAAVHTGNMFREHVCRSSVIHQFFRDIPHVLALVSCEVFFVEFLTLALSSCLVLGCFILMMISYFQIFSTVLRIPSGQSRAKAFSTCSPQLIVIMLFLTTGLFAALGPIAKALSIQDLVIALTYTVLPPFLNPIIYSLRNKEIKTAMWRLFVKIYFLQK
Sequence of OR13C3 (Homo sapiens) (Q8NGS6 whole entry): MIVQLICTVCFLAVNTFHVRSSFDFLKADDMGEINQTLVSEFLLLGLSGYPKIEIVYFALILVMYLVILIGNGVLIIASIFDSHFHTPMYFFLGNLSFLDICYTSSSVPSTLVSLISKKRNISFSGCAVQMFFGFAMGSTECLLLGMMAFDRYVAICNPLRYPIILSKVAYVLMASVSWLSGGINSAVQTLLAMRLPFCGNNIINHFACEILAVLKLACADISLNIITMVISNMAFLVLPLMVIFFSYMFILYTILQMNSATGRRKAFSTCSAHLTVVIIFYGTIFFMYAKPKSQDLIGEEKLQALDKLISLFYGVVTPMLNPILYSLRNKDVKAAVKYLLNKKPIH
Sequence of OR13C5 (Homo sapiens) (Q8NGS8 whole entry): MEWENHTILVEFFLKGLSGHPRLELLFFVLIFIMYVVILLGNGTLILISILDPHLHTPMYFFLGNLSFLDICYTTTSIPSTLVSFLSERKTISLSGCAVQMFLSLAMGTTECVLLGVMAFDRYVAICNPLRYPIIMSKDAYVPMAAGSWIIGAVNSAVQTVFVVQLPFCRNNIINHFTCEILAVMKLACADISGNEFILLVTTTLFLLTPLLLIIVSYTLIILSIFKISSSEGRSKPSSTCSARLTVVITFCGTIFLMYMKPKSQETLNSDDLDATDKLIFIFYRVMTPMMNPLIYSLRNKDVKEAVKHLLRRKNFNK
Sequence of OR13G1 (Homo sapiens) (Q8NGZ3 whole entry): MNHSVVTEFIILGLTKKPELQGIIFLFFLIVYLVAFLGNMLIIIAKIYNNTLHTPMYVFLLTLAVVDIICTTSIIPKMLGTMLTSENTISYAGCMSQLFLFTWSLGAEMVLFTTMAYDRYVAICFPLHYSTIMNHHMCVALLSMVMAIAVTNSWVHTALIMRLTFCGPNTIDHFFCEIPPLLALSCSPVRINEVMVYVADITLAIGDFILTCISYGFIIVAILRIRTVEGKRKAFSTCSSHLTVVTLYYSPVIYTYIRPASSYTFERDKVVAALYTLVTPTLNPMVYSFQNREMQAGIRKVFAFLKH

## CCC(Br)C(=O)O (stereo not drawn)
OR1A1 (Homo sapiens)
  odorant receptor agonist call: inactive

## O=c1cc(O)c2ccccc2o1
OR1A1 (Homo sapiens)
  odorant receptor agonist call: inactive

## CCCCC(Br)C(=O)O (stereo not drawn)
OR1A1 (Homo sapiens)
  odorant receptor agonist call: inactive

## O=C([O-])Cc1ccccc1
OR1A1 (Homo sapiens)
  odorant receptor agonist call: inactive

## C=CCSSCC=C
OR1A1 (Homo sapiens)
  odorant receptor agonist call: inactive

## Cc1ccc(O)c(C)c1
OR1A1 (Homo sapiens)
  odorant receptor agonist call: inactive

## SCc1ccco1
OR1A1 (Homo sapiens)
  odorant receptor agonist call: inactive

## C=CCc1ccccc1
OR1A1 (Homo sapiens)
  odorant receptor agonist call: inactive

## O=C(O)Cc1ccccc1
OR1A1 (Homo sapiens)
  odorant receptor agonist call: inactive

## C=CCOC(=O)Cc1ccccc1
OR13A1 (Homo sapiens)
  odorant receptor agonist call: inactive
OR13C2 (Homo sapiens)
  odorant receptor agonist call: inactive
OR13C3 (Homo sapiens)
  odorant receptor agonist call: inactive
OR13C4 (Homo sapiens)
  odorant receptor agonist call: inactive
OR13C5 (Homo sapiens)
  odorant receptor agonist call: inactive
OR13C8 (Homo sapiens)
  odorant receptor agonist call: inactive
OR13C9 (Homo sapiens)
  odorant receptor agonist call: inactive
OR13D1 (Homo sapiens)
  odorant receptor agonist call: inactive
OR13F1 (Homo sapiens)
  odorant receptor agonist call: inactive
OR13G1 (Homo sapiens)
  odorant receptor agonist call: inactive
OR13H1 (Homo sapiens)
  odorant receptor agonist call: inactive
OR13J1 (Homo sapiens)
  odorant receptor agonist call: inactive
OR14A16 (Homo sapiens)
  odorant receptor agonist call: inactive
OR14A2 (Homo sapiens)
  odorant receptor agonist call: inactive
OR14C36 (Homo sapiens)
  odorant receptor agonist call: inactive
OR14I1 (Homo sapiens)
  odorant receptor agonist call: inactive
OR14J1 (Homo sapiens)
  odorant receptor agonist call: inactive
OR14K1 (Homo sapiens)
  odorant receptor agonist call: inactive
OR1A1 (Homo sapiens)
  odorant receptor agonist call: active

## Cc1c([N+](=O)[O-])c(C)c([N+](=O)[O-])c(C(C)(C)C)c1[N+](=O)[O-]
OR13A1 (Homo sapiens)
  odorant receptor agonist call: inactive
OR13C2 (Homo sapiens)
  odorant receptor agonist call: inactive
OR13C3 (Homo sapiens)
  odorant receptor agonist call: inactive
OR13C4 (Homo sapiens)
  odorant receptor agonist call: inactive
OR13C5 (Homo sapiens)
  odorant receptor agonist call: inactive
OR13C7 (Homo sapiens)
  odorant receptor agonist call: inactive
OR13C8 (Homo sapiens)
  odorant receptor agonist call: inactive
OR13C9 (Homo sapiens)
  odorant receptor agonist call: inactive
OR13D1 (Homo sapiens)
  odorant receptor agonist call: inactive
OR13F1 (Homo sapiens)
  odorant receptor agonist call: inactive
OR13G1 (Homo sapiens)
  odorant receptor agonist call: inactive
OR13H1 (Homo sapiens)
  odorant receptor agonist call: inactive
OR13J1 (Homo sapiens)
  odorant receptor agonist call: inactive
OR14A16 (Homo sapiens)
  odorant receptor agonist call: inactive
OR14A2 (Homo sapiens)
  odorant receptor agonist call: inactive
OR14C36 (Homo sapiens)
  odorant receptor agonist call: inactive
OR14I1 (Homo sapiens)
  odorant receptor agonist call: inactive
OR14J1 (Homo sapiens)
  odorant receptor agonist call: inactive
OR14K1 (Homo sapiens)
  odorant receptor agonist call: inactive
OR1A1 (Homo sapiens)
  odorant receptor agonist call: active

## CSSC
OR1A1 (Homo sapiens)
  odorant receptor agonist call: inactive

## CCCCCCC(Br)C(=O)O (stereo not drawn)
OR1A1 (Homo sapiens)
  odorant receptor agonist call: inactive

## Cc1ccccc1O
OR1A1 (Homo sapiens)
  odorant receptor agonist call: inactive

## ClC=CCl
OR1A1 (Homo sapiens)
  odorant receptor agonist call: inactive

## C=CCc1ccc(OC)cc1
OR1A1 (Homo sapiens)
  odorant receptor agonist call: active

## COc1ccc(C=O)cc1
OR1A1 (Homo sapiens)
  odorant receptor agonist call: inactive

## CC(C=O)Cc1ccc2c(c1)OCO2 (stereo not drawn)
OR1A1 (Homo sapiens)
  odorant receptor agonist call: active

## CCOC(=O)Cc1ccccc1
OR1A1 (Homo sapiens)
  odorant receptor agonist call: active

## CCC1CCC(=O)O1 (stereo not drawn)
OR1A1 (Homo sapiens)
  odorant receptor agonist call: inactive

## CCCC(Br)C(=O)O (stereo not drawn)
OR1A1 (Homo sapiens)
  odorant receptor agonist call: inactive
